aSyn UTR inh: 5' untranslated region of α-synuclein, MLPCN primary screen | alpha-synuclein 5'UTR reporter, inhibitor activity | inhibition, % (tested at 7.5 µM) | hit rate 0.82% among 300,000 | AID 1813; in the data active = inhibition above about 60%;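 note: H4 neuroglioblastoma cells stably carrying SNCA 5'UTR luciferase fusion; 0% = DMSO wells and 100% = positive control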
VIM-2 inh: blocks Pseudomonas aeruginosa VIM-2 metallo-beta-lactamase | purified VIM-2, nitrocefin hydrolysis, epi-absorbance fluorescence | inhibition, % at 5.6 µM | hit rate 0.89% among 290,000;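 active = inhibition above the mean of all tested compounds plus 3 SD, cutoff set per screening run, cut at about 7.5% in these data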;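 note: red hydrolysis product quenches plate fluorescence so inhibitors raise well fluorescence; 0% = enzyme with DMSO and 100% = DMSO without enzyme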
Mdm2 MdmX PPI: human Mdm2/MdmX binding inhibition; AID 485346; inhibition, % at 8 µM; SaOS-2 split-luciferase Mdm2/MdmX complementation, luminescence; hit rate 3% among 330,000; O15151+Q00987;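 active = inhibition of at least 50% at 8 µM in the primary screen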
Target sequence (O15151 whole entry, looked up): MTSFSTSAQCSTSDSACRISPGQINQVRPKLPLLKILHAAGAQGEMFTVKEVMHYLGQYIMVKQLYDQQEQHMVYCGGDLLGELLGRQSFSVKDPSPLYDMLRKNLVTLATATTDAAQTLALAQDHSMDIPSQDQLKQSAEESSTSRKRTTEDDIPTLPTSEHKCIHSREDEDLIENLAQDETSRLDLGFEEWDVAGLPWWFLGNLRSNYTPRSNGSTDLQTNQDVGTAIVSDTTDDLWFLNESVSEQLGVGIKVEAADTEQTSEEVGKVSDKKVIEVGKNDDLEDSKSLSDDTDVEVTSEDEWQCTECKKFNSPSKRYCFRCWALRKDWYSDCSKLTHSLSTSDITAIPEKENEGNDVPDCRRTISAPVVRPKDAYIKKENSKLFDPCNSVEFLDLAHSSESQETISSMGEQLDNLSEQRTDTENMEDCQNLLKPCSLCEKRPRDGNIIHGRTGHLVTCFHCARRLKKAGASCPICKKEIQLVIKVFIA
Target sequence (Q00987 whole entry, looked up): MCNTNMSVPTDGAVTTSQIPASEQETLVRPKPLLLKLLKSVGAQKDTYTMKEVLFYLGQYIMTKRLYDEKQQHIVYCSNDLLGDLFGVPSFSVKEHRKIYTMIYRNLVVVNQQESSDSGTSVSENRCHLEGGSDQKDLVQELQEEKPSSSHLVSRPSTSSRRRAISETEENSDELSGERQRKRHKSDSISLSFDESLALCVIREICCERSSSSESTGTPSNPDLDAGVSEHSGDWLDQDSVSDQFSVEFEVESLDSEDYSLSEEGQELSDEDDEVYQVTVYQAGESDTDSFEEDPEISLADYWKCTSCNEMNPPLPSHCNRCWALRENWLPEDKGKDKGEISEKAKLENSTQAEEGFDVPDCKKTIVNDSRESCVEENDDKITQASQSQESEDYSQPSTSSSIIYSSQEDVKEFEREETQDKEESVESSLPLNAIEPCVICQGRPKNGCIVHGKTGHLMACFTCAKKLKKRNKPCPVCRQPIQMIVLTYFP
697 NFkB inh: inhibitors of the PMA/ionomycin-induced NF-kB reporter in 697 B cells. 697 B-cell NF-kB luciferase reporter, 16 h. inhibition, % at 4 µM. hit rate 0.33% among 330,000. AID 435022; in the data active = inhibition above about 35%
IMP-1 inh: inhibitors of Pseudomonas aeruginosa IMP-1 metallo-beta-lactamase. purified IMP-1, nitrocefin hydrolysis, epi-absorbance fluorescence. inhibition, % at 5.6 µM. hit rate 0.45% among 290,000. AID 1556;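 active = inhibition above the mean plus 3 SD of all compounds in the same screening run, cut at about 4.5% in these data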;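 note: 0% = IMP-1 with DMSO and 100% = DMSO wells lacking enzyme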
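System: purified IMP-1; amount: IMP-1 0.2 nM before substrate addition; compound: single dose, 5.6 µM; times: 25 °C, 15 min preincubation, 25 min reaction; signal: Epi-absorbance via hydrolysed-nitrocefin quenching of white-plate fluorescence, 480/530 nm, EDTA stop; benchmarks: DMSO with and without IMP-1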
Jurkat NFkB inh: lowers PMA/ionomycin-induced NF-kB signal in Jurkat cells; PMA/ionomycin-induced NF-kB luciferase reporter, luminescence; inhibition, % at 4 µM; hit rate 0.53% among 330,000; in the data active = inhibition above about 50%
Mdm2 MdmX conf: human Mdm2/MdmX binding inhibition, confirmed. shares compounds with Mdm2 MdmX PPI. luminescent assay. inhibition, % at 8 µM. hit rate 55% among 10,000; in the data active = inhibition above about 40%
Full FLuc ctr: full-length luciferase inhibition in Mdm2/MdmX counter-screen. shares compounds with Mdm2 MdmX PPI. SaOS-2 full-length luciferase counterscreen, luminescence. inhibition, % at 8 µM. hit rate 77% among 6,200;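 active = mean inhibition at 8 µM reaching about 37%, which flags the compound as non-specific, limit read from the data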;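 note: p53-null SaOS-2 cells with luciferase driven by a doxycycline-inducible promoter; compound on cells about two nights before reading with doxycycline added after day one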
The depositor's hits bear a star. Only some compounds are listed: those with a hit (about 4.7% of all), similar ones and a draw of the others.

For CC(C)CC(=O)O/N=C1\C(=O)N(Cc2ccc(Cl)cc2)c2ccc([N+](=O)[O-])cc21 the results were aSyn UTR inh 36.4, VIM-2 inh -2.1, Mdm2 MdmX PPI 59.5*, 697 NFkB inh 0.6, IMP-1 inh 0.1, Jurkat NFkB inh 15.0 and Mdm2 MdmX conf 26.1.
COc1cc(/C=N/NC(=O)c2cncc(Br)c2)cc([N+](=O)[O-])c1O was read as aSyn UTR inh -2.0, VIM-2 inh -4.1, Mdm2 MdmX PPI 55.6*, 697 NFkB inh 7.9, IMP-1 inh -2.4, Jurkat NFkB inh 4.6, Mdm2 MdmX conf 49.9* and Full FLuc ctr 47.5*.
`CC[C@@H](C)[C@H](NC(=O)OC(C)(C)C)c1nnc(S(=O)(=O)Cc2cc(C)ccc2C)o1` gave aSyn UTR inh 12.2, VIM-2 inh -1.8, Mdm2 MdmX PPI 81.6*, 697 NFkB inh -26.2, IMP-1 inh -3.9, Jurkat NFkB inh 21.7, Mdm2 MdmX conf 66.3* and Full FLuc ctr 3.3.
For CC(OC(=O)c1cccc(-n2cnnn2)c1)C(=O)Nc1ccc(F)cc1Cl (configuration not stated) the results were aSyn UTR inh 13.3, Mdm2 MdmX PPI 30.9, 697 NFkB inh 13.1 and Jurkat NFkB inh -4.4.
For O=Cc1c(NCc2ccc(F)cc2)c2ccccc2[nH]c1=O the results were aSyn UTR inh -2.9, VIM-2 inh -0.3, Mdm2 MdmX PPI 4.0, 697 NFkB inh -11.1, IMP-1 inh -5.1 and Jurkat NFkB inh 12.0.
Screening O=C(NN=C1CCCC1)c1[nH]c2ccc(Br)cc2c1-c1ccccc1 returned VIM-2 inh -0.4, Mdm2 MdmX PPI 27.4, 697 NFkB inh 31.4, IMP-1 inh -0.9 and Jurkat NFkB inh 2.0.
For CCOc1c(OC(C)=O)ccc(/C=C/c2ccc3cccc(OC)c3n2)c1[N+](=O)[O-] the results were aSyn UTR inh -75.7, VIM-2 inh -2.6, Mdm2 MdmX PPI -50.8, 697 NFkB inh -59.2, IMP-1 inh -2.6 and Jurkat NFkB inh 29.2.
For COc1cc(NS(=O)(=O)c2ccc3c(c2)oc(=O)n3C)cc(OC)c1OC the results were aSyn UTR inh -5.4, VIM-2 inh -1.5, Mdm2 MdmX PPI 57.2*, 697 NFkB inh -28.6, IMP-1 inh -1.9, Jurkat NFkB inh 35.2 and Mdm2 MdmX conf 20.1.
CN(C)C/C=C/C(O)(c1ccccc1)c1ccccc1 was read as aSyn UTR inh -36.8, VIM-2 inh -2.5, Mdm2 MdmX PPI 16.2, 697 NFkB inh 7.2, IMP-1 inh -2.3 and Jurkat NFkB inh 0.1.
`O=C(Nc1ccc(Cl)cc1)N1CCCN(Cc2ccc(F)cc2)C1` gave aSyn UTR inh 9.9, VIM-2 inh -3.0, Mdm2 MdmX PPI 53.0*, 697 NFkB inh 11.7, IMP-1 inh -1.8, Jurkat NFkB inh 35.4 and Mdm2 MdmX conf 29.1.
Cc1ccc2[nH]c3nc(SCCN4CCOCC4)nnc3c2c1 was read as aSyn UTR inh -42.1, VIM-2 inh 2.0, Mdm2 MdmX PPI -16.1, 697 NFkB inh -47.7, IMP-1 inh -1.2 and Jurkat NFkB inh -21.0.
Screening O=Cc1ccccc1OCCOc1ccccc1C=O returned aSyn UTR inh 2.9, VIM-2 inh 1.4, Mdm2 MdmX PPI 51.4*, 697 NFkB inh -7.8, IMP-1 inh 1.1, Jurkat NFkB inh 10.0, Mdm2 MdmX conf 42.9* and Full FLuc ctr 90.7*.
CSc1ncccc1C(=O)OCC(=O)c1ccc2c(c1)NC(=O)CO2 was read as aSyn UTR inh -14.5, VIM-2 inh -0.5, Mdm2 MdmX PPI 67.9*, 697 NFkB inh 13.6, IMP-1 inh -2.2, Jurkat NFkB inh 5.7 and Mdm2 MdmX conf 20.9.

Source: PubChem
